CXCR6 inh: CXCR6 receptor inhibitors, primary screen, cell-based, beta-arrestin, luminescence, CHO-K1 PathHunter, 1536-well; C-X-C chemokine receptor type 6 (Homo sapiens), O00574; 0.36% of 360,000 active; inhibition, % at 20 µM; in the data active = inhibition above about 34%, passing the limit was not always enough;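 note: antagonist mode with CXCL16 agonist at 10 nM final; 0% = 10 nM CXCL16 with DMSO and 100% = unstimulated wells without agonist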
CCR6 antag: CCR6 receptor antagonists, primary screen, cell-based, CHO-K1, luminescence, beta-arrestin, uHTS; AID 493098, 2011; inhibition, % at 20 µM; C-C chemokine receptor type 6 (Homo sapiens), P51684; CHO-K1 CCR6 PathHunter beta-arrestin, CCL20-stimulated; 0.49% of 340,000 active;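 active = compounds whose inhibition of the agonist-driven luminescence signal at 20 µM reaches about 50%, limit read from the data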;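 note: cells stimulated with CCL20 at 14 nM final; plate controls were DMSO with CCL20 for no effect and DMSO without agonist for full effect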
DAGLB inhibitor: DAGLB lipase inhibitors, primary screen, biochemical, fluorescence, HTS | Diacylglycerol lipase-beta (Homo sapiens), Q8NCG7 | HEK293T DAGLB membrane lysate, EnzChek fluorogenic substrate | inhibition, % at 5.17 µM | 0.059% of 340,000 active; in the data active = inhibition above about 34%;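 note: 0% = enzyme with vehicle and 100% = wells lacking enzyme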
APJ antag: antagonists of human apelin receptor APJ, primary screen, CHO-K1 cells, beta-arrestin complementation, luminescence; 0.32% of 330,000 active; AID 2521, 2010; P35414; inhibition, % at 20 µM;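 active = inhibition above about 40% at 20 µM, limit read from the data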;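 note: cells challenged with 10 nM apelin-13 agonist together with compound; plate controls were apelin-13 plus DMSO wells for no effect and DMSO wells lacking apelin-13 for full effect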
Target sequence (P35414 whole entry, looked up): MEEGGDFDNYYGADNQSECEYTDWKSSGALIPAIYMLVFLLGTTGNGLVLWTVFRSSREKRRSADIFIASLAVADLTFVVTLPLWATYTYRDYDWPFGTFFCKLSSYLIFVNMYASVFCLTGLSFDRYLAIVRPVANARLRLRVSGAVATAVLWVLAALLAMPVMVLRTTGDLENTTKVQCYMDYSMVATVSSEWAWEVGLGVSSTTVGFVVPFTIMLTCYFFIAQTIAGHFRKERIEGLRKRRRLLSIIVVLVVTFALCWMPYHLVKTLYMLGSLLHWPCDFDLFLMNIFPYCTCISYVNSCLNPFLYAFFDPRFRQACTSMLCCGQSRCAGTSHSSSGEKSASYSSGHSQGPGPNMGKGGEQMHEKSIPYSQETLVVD
hiPSC survival: enhancers of single-cell hiPSC survival, primary screen, ATPlite luminescence; 0.044% of 360,000 active; survival enhancement, % at 20 µM; 100% = ROCK inhibitor wells, 0% = DMSO; in the data active = survival enhancement above about 18%;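 note: cells exposed to compounds for 16 hours before the ATP read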
APJ agonist: agonists of human apelin receptor APJ, primary screen, CHO-K1 cells, PathHunter beta-arrestin, luminescence. P35414. 0% DMSO wells, 100% apelin. activation, % at 20 µM. 0.11% of 330,000 active. AID 2520, 2010;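 active = activation more than six SD over the plate average, tested at 20 µM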;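 note: 0% = DMSO alone and 100% = apelin-13 at 10 nM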
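Material: CHO-K1 APJ beta-arrestin complementation cell line; Input: cell density 1000 per well; Incubation: compound stimulation 90 min at 25 °C, detection 60 min; Signal: luminescence from split beta-galactosidase complementation, Galacton Star/Emerald II substrate; Controls: DMSO-only wells as negative, 10 nM Apelin-13 as positive control.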
APJ ag conf: agonists of human apelin receptor APJ, confirmation, cell-based, single concentration, CHO-K1, beta-arrestin, luminescence; activation, % at 20 µM; CHO-K1 APJ PathHunter beta-arrestin; shares compounds with APJ agonist; 10% of 310 active;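 active = activation above 40%, taking the highest of four retests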;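 note: plate controls were DMSO wells for no effect and apelin-13 at 10 nM for full effect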
APJ antag conf: APJ antagonists blocking beta-arrestin recruitment, confirmation, cell-based, luminescence, single concentration, uHTS hits; shares compounds with APJ antag; antagonist mode; inhibition, % at 20 µM; 66% of 950 active; in the data active = inhibition above about 50%
CXCR6 confirm: CXCR6 receptor antagonists, confirmation, cell-based, single concentration, beta-arrestin, luminescence; shares compounds with CXCR6 inh; CHO-K1 CXCR6 PathHunter beta-arrestin; inhibition, % at 20 µM; 65% of 700 active; AID 602409, 2012;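 active = mean inhibition over four retests above 40%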;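 note: receptor stimulated with 10 nM CXCL16 agonist; beta-galactosidase fragment complementation upon beta-arrestin recruitment to receptor; plate controls were CXCL16 plus DMSO for no effect and DMSO without CXCL16 for full effect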
Active calls of the source: *; . = no result given. Shown are actives, neighbours in structure and some others; about 0.86% of the full set was active somewhere.

SMILES | CXCR6 inh | CCR6 antag | DAGLB inhibitor | APJ antag | hiPSC survival | APJ agonist | others
CC(C)CNC(=O)CCc1nc(-c2ccccc2)no1 | -1 | -1 | 2 | 0 | 2 | 0
CCOc1ccc(/C=C/[N+](=O)[O-])c2ccccc12 | 60* | . | 2 | -24 | -2 | 16* | APJ ag conf=-3;CXCR6 confirm=52*
COc1ccccc1N(C)S(=O)(=O)c1ccc(C(=O)N2CCCc3ccccc32)cc1 | 1 | 20 | 0 | 1 | 0 | 2
COc1ccc(NC(=O)COC(=O)CCc2nc3ccccc3c(=O)[nH]2)c(OC)c1 | -1 | -1 | 0 | 41* | 1 | 2 | APJ antag conf=31
COc1ccc(C)c(-n2c(=O)n(Cc3ccccc3)c(=O)c3[nH]cnc32)c1 | 69* | 81* | . | 69* | 1 | -19 | APJ antag conf=117*;CXCR6 confirm=70*
Cc1ccc(NC(=O)C/C(N)=N/OC(=O)Nc2ccc(C)c(Cl)c2)cc1 | -37 | -18 | 0 | -40 | 0 | 27* | APJ ag conf=26
CCCCNc1c(-c2ccc(OC)c(SC3CCCCC3)c2)nc2ccc(C)cn12 | 23 | 25 | -12 | 4 | -2 | 18* | APJ ag conf=30
CCCSc1cc(N2CCOCC2)nc(-c2ccccc2Cl)n1 | -3 | 33 | -13 | -1 | -5 | -5
Cc1ccccc1NC(=O)c1nc(S(C)(=O)=O)ncc1Cl | 35 | 28 | 2 | 4 | 0 | -5
O=C(Nc1ccc(Cl)c([N+](=O)[O-])c1)ONC1=NCCCCC1 | -9 | -15 | 0 | -60 | 0 | 16* | APJ ag conf=18
CCN(CC)CCCNC(=O)c1cc(Cl)c(NC(=O)C2=C(C)OCCS2)cc1OC | 1 | 7 | -1 | 14 | -1 | 13* | APJ ag conf=30
COc1ccc(OC)c(NC(=O)c2nc(S(=O)(=O)Cc3ccccc3)ncc2Cl)c1 | 59* | 84* | 4 | 63* | 1 | -9 | APJ antag conf=96*;CXCR6 confirm=69*
COc1ccc(-c2c(-c3ccsc3)oc3c2C(O)CCC3)cn1 (stereo not drawn) | -8 | . | . | . | 0 | .
NC(Cc1ccc(F)cc1)c1csc(Nc2ccc(C(=O)c3ccccc3)cc2)n1 (stereo not drawn) | -22 | . | . | . | -2 | .
COc1ccccc1NS(=O)(=O)c1cc(NC(=O)c2ccc(Cl)nc2)ccc1Cl | -22 | 4 | -1 | 10 | 0 | 0
CCCOc1ccc(C2C(=O)N(C3CCCCC3)CC(=O)N2CCCOCC)cc1OC (stereo not drawn) | -6 | -4 | 2 | -4 | -1 | -6
O=C(Oc1ccccc1C(=S)N1CCOCC1)c1ccc([N+](=O)[O-])cc1[N+](=O)[O-] | -4 | -8 | 1 | -43 | 0 | 5
CCOc1ccc(/C=C2/SC(=S)N(C(C(=O)O)c3ccccc3)C2=O)cc1OCC (stereo not drawn) | 25 | 30 | 2 | . | 1 | .
Cc1ccc(OCCCC(=O)NC2CCCCC2)cc1 | 3 | 15 | -2 | -1 | 0 | -3
COc1ccc(OCc2cc(C(=O)NCc3nc(C)cs3)no2)c(Cl)c1 | 9 | 17 | 0 | -47 | 0 | -8
COc1ccc(N=C2C(=O)Nc3c(C)cccc32)cc1 | 11 | 39 | 2 | 24 | -3 | -6
